Measurements of several laboratories.
Each line is one published result; the experiments were not run side by side.
Medium: plasma

| Structure (SMILES) | host | route | dose | notes | AUC(0-inf) |
| --- | --- | --- | --- | --- | --- |
| CO[C@H]1CC[C@H](N2C(=O)CNc3ncc(-c4ccc(C(C)(C)O)nc4)nc32)CC1 | human | oral | 60 mg | patients | 2.07 µg·h/mL |
| CO[C@H]1/C=C\C=C(/C)C(=O)NC2=CC(=O)C(NCCN(C)C)=C(C[C@@H](C)C[C@H](OC)[C@H](O)[C@@H](C)/C=C(\C)[C@@H]1OC(N)=O)C2=O | human | intravenous | 27 mg/m² | patients, infusion | 4.14 µg·h/mL |
| COc1ccc([C@@H]2CN(C(=O)[C@@H](O)CO)C[C@@]2(C)[C@@H](C)O)cc1OC1CN(c2ccc(C)cn2)C1 | human | oral | 0.5 mg | single dose, healthy volunteers | 0.211 µg·h/mL |
| Nc1ccc(-c2nc([C@H]3CCc4cc(-c5cc(Cl)ccc5-n5cnnn5)cc(=O)n43)c(F)[nH]2)c(F)n1 | human | oral | 80 mg | single dose, fasted | 17.5 µg·h/mL |
| CC(C)(O)c1ccccc1-c1ccc2[nH]c(/C=C/c3ccc(C(F)(F)F)cc3)nc2c1 | male human | oral | 15 mg | single dose, fasted | 5.19 µg·h/mL |
| COc1ccc(-n2nc(C(N)=O)c3c2C(=O)N(c2ccc(N4CCCCC4=O)cc2)CC3)cc1 | human | oral | 10 mg | single dose, healthy volunteers | 2.53 µg·h/mL |
| CCCCC[C@H](O)CC[C@@H]1[C@H]2Cc3cccc(OCC(=O)O)c3C[C@H]2C[C@H]1O | human | inhaled | 36 µg | single dose, healthy volunteers | 0.0007 µg·h/mL |
| CCOc1ccc(Cc2cc([C@@H]3S[C@H](CO)[C@@H](O)[C@H](O)[C@H]3O)c(OC)cc2C)cc1 | male human | oral | 5 mg | single dose, fasted | 2.01 µg·h/mL |
| O=C(/C=C/c1cccc(S(=O)(=O)Nc2ccccc2)c1)NO | human | intravenous | 2000 mg/m² | patients | 86.4 µg·h/mL |
| CS(=O)(=O)CCC#N | human | oral | 300 mg | single dose, fasted | 327 µg·h/mL |
| C[C@@]1(c2cc(NC(=O)c3ccc(C#N)cn3)ccc2F)C=CSC(N)=N1 | human | oral | 30 mg | single dose | 2.55 µg·h/mL |
| C[C@@H](Oc1ccc(S(C)(=O)=O)cc1C(=O)N1C[C@@H]2C[C@]2(c2cc(C(F)(F)F)on2)C1)C(F)(F)F | human | oral | 25 mg | fasted, tablet | 9.17 µM·h |
| CC(C)[C@](O)(c1ccc2cc(OC(F)F)c(OC(F)F)cc2c1)c1c[nH]nn1 | female human | oral | 450 mg | single dose | 31.1 µg·h/mL |
| CC(C)n1cc(C#N)c2cc(-n3cc(C(=O)O)cn3)ccc21 | human | oral | 200 mg | single dose, fasted, healthy volunteers | 44.3 µg·h/mL |
| FC(F)(F)c1ccc(CNc2ccc(Cc3c[nH]c4ncc(Cl)cc34)cn2)cn1 | male human | oral | 400 mg | single dose, healthy volunteers | 61.3 µg·h/mL |
| CC(C)(Sc1ccncc1-c1ccc(C#N)c2ccccc12)C(=O)O | male human | oral | 5 mg | single dose, fasted, healthy volunteers | 0.121 µg·h/mL |
| CCCOc1ccc([C@H]2CNC(=O)N2c2ccc3[nH]cnc3c2)cc1 | human | oral | 200 mg | fasted, healthy volunteers | 2.11 µg·h/mL |
| C[C@@H](Oc1ccc(S(C)(=O)=O)cc1C(=O)N1C[C@@H]2C[C@]2(c2cc(C(F)(F)F)on2)C1)C(F)(F)F | human | oral | 25 mg | single dose | 12.2 µM·h |
| CN(C)CCCNC(=O)/C(=C/CCCCC(=O)NO)COc1cccc2ccccc12 | human | intravenous | 187.5 mg/m² | single dose | 30.7 µg·h/mL |
| CCc1nc2c(C)cc(N3CCN(CC(=O)N4CC(O)C4)CC3)cn2c1N(C)c1nc(-c2ccc(F)cc2)c(C#N)s1 | human | oral | 1000 mg | fed, healthy volunteers | 71.4 µg·h/mL |
| COc1ccc(-n2nc(C(N)=O)c3c2C(=O)N(c2ccc(N4CCCCC4=O)cc2)CC3)cc1 | male human | oral | 25 mg | single dose | 3.41 µg·h/mL |
| Cn1cc(-c2ccc(S(=O)(=O)[C@@H]3C[C@@H](C(=O)NC4(C#N)CC4)N(C(=O)C4(C(F)(F)F)CC4)C3)c(C(F)(F)F)c2)cn1 | human | oral | 100 mg | single dose, fed | 12.6 µg·h/mL |
| O=C(Nc1c(Cl)cncc1Cl)c1ccc(OC(F)F)c(OCC2CC2)c1 | human | oral | 0.5 mg | single dose, fasted | 0.0651 µg·h/mL |
